Key:
K562 [1] = test: Antiproliferative activity against human K562 cells by SRB assay; type: functional
Procedure, shortened: (§1)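 Tested in the NCI in vitro human tumor cell line screen, run by the National Cancer Institute. Each compound was given at five concentrations (100, 10, 1.0, 0.1 and 0.01 μM). GI50 is the drug concentration that reduces growth of treated cells to half that of control cells during drug incubation, judged from the SRB signal.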

MOLT-4 = test: Antiproliferative activity against human MOLT4 cells by SRB assay; type: functional; procedure, shortened: as §1
A549 [2] = test: Antiproliferative activity against human A549 cells by SRB assay; type: functional; procedure, shortened: as §1
EKVX = test: Antiproliferative activity against human EKVX cells by SRB assay; type: functional; procedure, shortened: as §1
HOP-62 [3] = test: Antiproliferative activity against human HOP62 cells by SRB assay; type: functional; procedure, shortened: as §1
HOP-92 [4] = test: Antiproliferative activity against human HOP92 cells by SRB assay; type: functional; procedure, shortened: as §1
NCI-H226 [5] = test: Antiproliferative activity against human NCI-H226 cells by SRB assay; type: functional; procedure, shortened: as §1
NCI-H23 [6] = test: Antiproliferative activity against human NCI-H23 cells by SRB assay; type: functional; procedure, shortened: as §1
NCI-H322M = test: Antiproliferative activity against human NCI-H322M cells by SRB assay; type: functional; procedure, shortened: as §1
HCT-116 = test: Antiproliferative activity against human HCT116 cells by SRB assay; type: functional; procedure, shortened: as §1
HCT-15 = test: Antiproliferative activity against human HCT15 cells by SRB assay; type: functional; procedure, shortened: as §1
SW-620 [7] = test: Antiproliferative activity against human SW620 cells by SRB assay; type: functional
Procedure, shortened: (§2)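 Cell growth was tested in the NIH in vitro disease-oriented human tumor cell line screen, which NCI ran for these compounds. Compounds were tested at five concentrations (100, 10, 1.0, 0.1 and 0.01 μM), and growth was read by SRB signal. GI50 is the drug concentration that reduces growth of treated cells to half that of control cells during drug incubation.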

SF-268 [8] = test: Antiproliferative activity against human SF268 cells by SRB assay; type: functional; procedure, shortened: as §1
SF-295 = test: Antiproliferative activity against human SF295 cells by SRB assay; type: functional; procedure, shortened: as §1
SF-539 = test: Antiproliferative activity against human SF539 cells by SRB assay; type: functional; procedure, shortened: as §1
U-251 [9] = test: Antiproliferative activity against human U251 cells by SRB assay; type: functional; procedure, shortened: as §2
MDA-MB-435 [10] = test: Antiproliferative activity against human MDA-MB-435 cells by SRB assay; type: functional; procedure, shortened: as §1
SK-MEL-28 = test: Antiproliferative activity against human SK-MEL-28 cells by SRB assay; type: functional; procedure, shortened: as §1
SK-MEL-5 [11] = test: Antiproliferative activity against human SK-MEL-5 cells by SRB assay; type: functional; procedure, shortened: as §1
OVCAR-5 = test: Antiproliferative activity against human OVCAR5 cells by SRB assay; type: functional; procedure, shortened: as §1
OVCAR-8 [12] = test: Antiproliferative activity against human OVCAR8 cells by SRB assay; type: functional; procedure, shortened: as §1
786-0 = test: Antiproliferative activity against human 786-0 cells by SRB assay; type: functional; procedure, shortened: as §1
ACHN [13] = test: Antiproliferative activity against human ACHN cells by SRB assay; type: functional; procedure, shortened: as §1
CAKI-1 = test: Antiproliferative activity against human Caki1 cells by SRB assay; type: functional; procedure, shortened: as §1
RXF 393 [14] = test: Antiproliferative activity against human RXF393 cells by SRB assay; type: functional; procedure, shortened: as §1
SN12C [15] = test: Antiproliferative activity against human SN12C cells by SRB assay; type: functional; procedure, shortened: as §1
DU-145 [16] = test: Antiproliferative activity against human DU145 cells by SRB assay; type: functional; procedure, shortened: as §1
[17] = Antiproliferative activity against human Hs 578T cells by SRB assay; type: functional; procedure, shortened: as §1
BT-549 [18] = test: Antiproliferative activity against human BT549 cells by SRB assay; type: functional; procedure, shortened: as §1
MDA-MB-468 = test: Antiproliferative activity against human MDA-MB-468 cells by SRB assay; type: functional; procedure, shortened: as §1
CCRF-CEM = test: Cytotoxicity against human CCRF-CEM cells; type: cell-based
K562 [19] = test: Cytotoxicity against human K562 cells; type: cell-based
A549 [20] = test: Cytotoxicity against human A549 cells; type: cell-based
Procedure, shortened: (§3)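 Tested in the NCI in vitro disease-oriented human tumour cell line screen, with screening performed by NCI. Growth was read by SRB signal over the drug incubation period at five concentrations: 100, 10, 1.0, 0.1 and 0.01 μM. GI50 is the concentration that reduces growth of treated cells to half that of control cells.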

HOP-62 [21] = test: Cytotoxicity against human HOP62 cells; type: cell-based; procedure, shortened: as §3
HOP-92 [22] = test: Cytotoxicity against human HOP92 cells; type: cell-based
NCI-H226 [23] = test: Cytotoxicity against human NCI-H226 cells; type: cell-based
NCI-H23 [24] = test: Cytotoxicity against human NCI-H23 cells; type: cell-based
NCI-H460 = test: Cytotoxicity against human NCI-H460 cells; type: cell-based
HT-29 = test: Cytotoxicity against human HT-29 cells; type: cell-based; procedure, shortened: as §3
SW-620 [25] = test: Cytotoxicity against human SW620 cells; type: cell-based
Procedure, shortened: (§4)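 Screened by NCI in its in vitro disease-oriented human tumour cell line panel. Compounds tested at five concentrations (100, 10, 1.0, 0.1 and 0.01 μM). Growth read by sulforhodamine B (SRB) signal. GI50 is the concentration reducing growth of treated cells to half that of control cells during the drug incubation.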

SF-268 [26] = test: Cytotoxicity against human SF268 cells; type: cell-based; procedure, shortened: as §3
SNB-19 = test: Cytotoxicity against human SNB19 cells; type: cell-based; procedure, shortened: as §4
SNB-75 = test: Cytotoxicity against human SNB75 cells; type: cell-based; procedure, shortened: as §4
U-251 [27] = test: Cytotoxicity against human U251 cells; type: cell-based; procedure, shortened: as §4
LOX IMVI = test: Cytotoxicity against human LOXIMVI cells; type: cell-based
MDA-MB-435 [28] = test: Cytotoxicity against human MDA-MB-435 cells; type: cell-based
SK-MEL-5 [29] = test: Cytotoxicity against human SK-MEL-5 cells; type: cell-based
UACC-62 = test: Cytotoxicity against human UACC62 cells; type: cell-based; procedure, shortened: as §4
IGROV-1 = test: Cytotoxicity against human IGROV1 cells; type: cell-based
OVCAR-3 = test: Cytotoxicity against human OVCAR3 cells; type: cell-based; procedure, shortened: as §3
OVCAR-8 [30] = test: Cytotoxicity against human OVCAR8 cells; type: cell-based
A498 = test: Cytotoxicity against human A498 cells; type: cell-based
ACHN [31] = test: Cytotoxicity against human ACHN cells; type: cell-based
RXF 393 [32] = test: Cytotoxicity against human RXF393 cells; type: cell-based; procedure, shortened: as §3
SN12C [33] = test: Cytotoxicity against human SN12C cells; type: cell-based; procedure, shortened: as §4
DU-145 [34] = test: Cytotoxicity against human DU145 cells; type: cell-based; procedure, shortened: as §3
MCF7 = test: Cytotoxicity against human MCF7 cells; type: cell-based
BT-549 [35] = test: Cytotoxicity against human BT549 cells; type: cell-based
T47D = test: Cytotoxicity against human T47D cells; type: cell-based; procedure, shortened: as §4

Work on `O=C(/C=C/c1ccc(CN(CCO)CCc2c[nH]c3ccccc23)cc1)NO` [DACINOSTAT] yielded a GI50 (K562 [1]) of 0.55 µM, a GI50 (MOLT-4) of 0.311 µM and a GI50 (A549 [2]) of 1.09 µM. The GI50 (EKVX) was 1.75 µM, the GI50 (HOP-62 [3]) was 0.502 µM and the GI50 (HOP-92 [4]) was 0.199 µM. The GI50 (NCI-H226 [5]) was 1.41 µM, the GI50 (NCI-H23 [6]) was 1.5 µM and the GI50 (NCI-H322M) was 2.26 µM. It also gave a GI50 (HCT-116) of 0.347 µM, a GI50 (HCT-15) of 2.07 µM and a GI50 (SW-620 [7]) of 0.478 µM. For the same compound, the GI50 (SF-268 [8]) was 1.53 µM, the GI50 (SF-295) was 0.743 µM and the GI50 (SF-539) was 0.965 µM. For the same compound, the GI50 (U-251 [9]) was 0.773 µM, the GI50 (MDA-MB-435 [10]) was 0.537 µM and the GI50 (SK-MEL-28) was 0.993 µM. The GI50 (SK-MEL-5 [11]) was 0.271 µM, the GI50 (OVCAR-5) was 0.26 µM and the GI50 (OVCAR-8 [12]) was 0.45 µM. The GI50 (786-0) was 2.38 µM, the GI50 (ACHN [13]) was 1.1 µM and the GI50 (CAKI-1) was 0.619 µM. The GI50 (RXF 393 [14]) was less than 0.01 µM, the GI50 (SN12C [15]) was 1.62 µM and the GI50 (DU-145 [16]) was 0.58 µM. For the same compound, the GI50 [17] was 0.619 µM, the GI50 (BT-549 [18]) was 3.92 µM and the GI50 (MDA-MB-468) was 0.452 µM. The LC50 (CCRF-CEM) was greater than 100 µM, the LC50 (K562 [19]) was greater than 100 µM and the LC50 (A549 [20]) was 94.6 µM. It also gave an LC50 (HOP-62 [21]) greater than 100 µM, an LC50 (HOP-92 [22]) of 68.2 µM and an LC50 (NCI-H226 [23]) of 20 µM. The LC50 (NCI-H23 [24]) was greater than 100 µM, the LC50 (NCI-H460) was greater than 100 µM and the LC50 (HT-29) was greater than 100 µM. It also gave an LC50 (SW-620 [25]) of 81.3 µM, an LC50 (SF-268 [26]) of 92.1 µM and an LC50 (SNB-19) of 31.7 µM. It also gave an LC50 (SNB-75) greater than 100 µM, an LC50 (U-251 [27]) of 5.82 µM and an LC50 (LOX IMVI) of 6.04 µM. It also gave an LC50 (MDA-MB-435 [28]) of 28.8 µM, an LC50 (SK-MEL-5 [29]) of 4.02 µM and an LC50 (UACC-62) of 6.39 µM. For the same compound, the LC50 (IGROV-1) was 48.9 µM, the LC50 (OVCAR-3) was 51 µM and the LC50 (OVCAR-8 [30]) was 92.5 µM. It also gave an LC50 (A498) of 5.88 µM, an LC50 (ACHN [31]) of 94.3 µM and an LC50 (RXF 393 [32]) of 15.3 µM. For the same compound, the LC50 (SN12C [33]) was greater than 100 µM, the LC50 (DU-145 [34]) was greater than 100 µM and the LC50 (MCF7) was greater than 100 µM. For the same compound, the LC50 (BT-549 [35]) was 85.6 µM and the LC50 (T47D) was greater than 100 µM.

Source: ChEMBL document CHEMBL1806473, “Structure-based optimization of click-based histone deacetylase inhibitors” (Eur J Med Chem, 2011)
